The results in this text go back to ChEMBL document CHEMBL1124057, “Synthesis of arginine-vasopressins, modified in positions 1 and 2, as antagonists of the vasopressor response to the parent hormone” (J Med Chem, 1988).

Series [1] has as its system Rattus norvegicus. The series is described as follows: Agonistic activity was determined according to a four-point dosage schedule in anesthetized rat (vasopressor assay). The class given is functional.
For series [2], the species on record is Rattus norvegicus. The series can be described thus: Antagonist activity expressed as the effective dose that reduces the response to 2x units to equal response to 1x units of agonist (vasopressor assay). The class given is functional. In a few lines:
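Vasopressor antagonism measured in anesthetized, dibenamine-treated rats, with arginine-vasopressin (408 IU/mg) as the challenging agonist. Potency is given as the effective dose (ED), the antagonist dose in nmol/kg body weight.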

In series [3] the test system is Rattus norvegicus. The series is described as follows: Antidiuretic potency was tested in rat by intravenous injection and the change of conductivity of secreted urine was measured (antagonistic experiment). The class given is functional. In a few lines: (§1)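 Antidiuretic assay in anesthetized female Sprague-Dawley rats, with compounds given by intravenous injection. The change in conductivity of secreted urine was the effect parameter in both agonist and antagonist runs. Arginine-vasopressin (408 IU/mg) was the standard for agonism and the agonist in antagonism runs.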

Series [4] deals with Rattus norvegicus. The series is described as follows: Antidiuretic potency was tested in rat by intravenous injection and the change of conductivity of secreted urine was measured (agonistic experiment). The class given is functional. In a few lines:
as §1

Series [5] in a line: The time for complete recovery of the AVP effect was measured. The class given is ADME.
Series [6] has as its system Rattus norvegicus. The series is described as follows: Antidiuretic potency was tested in rat by intravenous injection and the change of conductivity of secreted urine was measured (antagonistic experiment); Weak, inconsistent. The class given is functional, organism-based. In a few lines:
as §1

*1 amine or outer side, *2 acyl side, *3 side chain or, on linkers, in order; H or OH if unused. Where a SMILES comes first, the peptide text is derived from it. Bridges are numbered along the chain shown (N, C = ends). [ ]: non-standard residue; d: D form. X9 = O=C(CC1(S[*:3])CCC(c2ccccc2)CC1)[C@H](Cc1ccc(O)cc1)N([C@@H](Cc1ccccc1)C(=O)[*:2])[*:1]; X5 = CN1CCC(CC(=O)[C@H](Cc2ccc(O)cc2)N([C@@H](Cc2ccccc2)C(=O)[*:2])[*:1])(S[*:3])CC1; X8 = CC1CCC(CC(=O)[C@H](Cc2ccc(O)cc2)N([C@@H](Cc2ccccc2)C(=O)[*:2])[*:1])(S[*:3])CC1; X1 = CC(C)(C)C1CCC(CC(=O)[*:1])(S[*:2])CC1; X4 = O=C(CC1(S[*:2])CCC(c2ccccc2)CC1)[*:1]; X2 = CC1CCC(CC(=O)[*:1])(S[*:2])CC1; X3 = CN1CCC(CC(=O)[*:1])(S[*:2])CC1; X6 = O=C(CC1(S[*:2])CCCCC1)[*:1] A value given as a limit tells only on which side of the number the result lay.

`COc1ccc(C[C@@H]2NC(=O)CC3(CCCCC3)SSC[C@@H](C(=O)N3CCC[C@H]3C(=O)N[C@@H](CCCN=C(N)N)C(=O)NCC(N)=O)NC(=O)[C@H](CC(N)=O)NC(=O)[C@H](CCC(N)=O)NC(=O)[C@H](Cc3ccccc3)NC2=O)cc1` (Y(Me)FQNCPRG-NH2; linker N-5 via X6) [listing 1 of 2 here] displayed an Agonism in the series on Rattus norvegicus [1] of 0 IU mg-1.

Compound `CC(C)(C)C1CCC2(CC1)CC(=O)N[C@@H](Cc1ccc(O)cc1)C(=O)N[C@@H](Cc1ccccc1)C(=O)N[C@@H](CCC(N)=O)C(=O)N[C@@H](CC(N)=O)C(=O)N[C@H](C(=O)N1CCC[C@H]1C(=O)N[C@@H](CCCN=C(N)N)C(=O)NCC(N)=O)CSS2` (some centres undefined) (YFQNCPRG-NH2; linker N-5 via X1) [listing 1 of 2 here] registered an ED in the series filed under Rattus norvegicus [2] of 2 nmol/kg. Besides, the Agonism in the series with Rattus norvegicus [1] was 0.04 IU mg-1; in the series with Rattus norvegicus [4], 0.13 IU mg-1. This compound also showed an Antagonism with Rattus norvegicus [3] of 0.

In the case of `CC1CCC2(CC1)CC(=O)N[C@@H](Cc1ccc(O)cc1)C(=O)N[C@@H](Cc1ccccc1)C(=O)N[C@@H](CCC(N)=O)C(=O)N[C@@H](CC(N)=O)C(=O)N[C@H](C(=O)N1CCC[C@H]1C(=O)N[C@@H](CCCN=C(N)N)C(=O)NCC(N)=O)CSS2` (some centres undefined) (YFQNCPRG-NH2; linker N-5 via X2) [listing 1 of 2 here], in the series filed under Rattus norvegicus [2], the ED is listed as 1.04 nmol/kg. Also, the Agonism with Rattus norvegicus [1] amounted to 0 IU mg-1; in the series with Rattus norvegicus [4] it was 0.14 IU mg-1.

Turning to `NC(=O)CC[C@@H]1NC(=O)[C@H](Cc2ccccc2)NC(=O)[C@H](Cc2ccc(O)cc2)NC(=O)CC2(CCC(c3ccccc3)CC2)SSC[C@@H](C(=O)N2CCC[C@H]2C(=O)N[C@@H](CCCN=C(N)N)C(=O)NCC(N)=O)NC(=O)[C@H](CC(N)=O)NC1=O` (some centres undefined) (YFQNCPRG-NH2; linker N-5 via X4) [listing 1 of 2 here], the ED in the series filed under Rattus norvegicus [2] is given as 2 nmol/kg. Further, the Agonism in the series on Rattus norvegicus [1] is listed as 0 IU mg-1; in the series on Rattus norvegicus [4], 0.44 IU mg-1.

In the case of `NC(=O)CC[C@@H]1NC(=O)[C@H](Cc2ccccc2)NC(=O)[C@H](Cc2ccc(O)cc2)NC(=O)CC2(CCC(c3ccccc3)CC2)SSC[C@@H](C(=O)N2CCC[C@H]2C(=O)N[C@@H](CCCN=C(N)N)C(=O)NCC(N)=O)NC(=O)[C@H](CC(N)=O)NC1=O` (some centres undefined) (YFQNCPRG-NH2; linker N-5 via X4) [listing 2 of 2 here], in series [5], the Time is on record as greater than 180 min.

On to `CC1CCC2(CC1)CC(=O)N[C@@H](Cc1ccc(O)cc1)C(=O)N[C@@H](Cc1ccccc1)C(=O)N[C@@H](CCC(N)=O)C(=O)N[C@@H](CC(N)=O)C(=O)N[C@H](C(=O)N1CCC[C@H]1C(=O)N[C@@H](CCCN=C(N)N)C(=O)NCC(N)=O)CSS2` (some centres undefined) (YFQNCPRG-NH2; linker N-5 via X2) [listing 2 of 2 here], for which the Time in series [5] was 214 min.

Consider `COc1ccc(C[C@@H]2NC(=O)CC3(CCC(C(C)(C)C)CC3)SSC[C@@H](C(=O)N3CCC[C@H]3C(=O)N[C@@H](CCCN=C(N)N)C(=O)NCC(N)=O)NC(=O)[C@H](CC(N)=O)NC(=O)[C@H](CCC(N)=O)NC(=O)[C@H](Cc3ccccc3)NC2=O)cc1` (some centres undefined) (Y(Me)FQNCPRG-NH2; linker N-5 via X1) [listing 1 of 2 here], for which the ED in the series filed under Rattus norvegicus [2] was 1 nmol/kg. In addition, the values for the Agonism in the series on Rattus norvegicus [1] and in the series on Rattus norvegicus [4] were 0 IU mg-1 and 0.095 IU mg-1, respectively. This compound also gave an Antagonism with Rattus norvegicus [3] of 0.

`COc1ccc(C[C@@H]2NC(=O)CC3(CCCCC3)SSC[C@@H](C(=O)N3CCC[C@H]3C(=O)N[C@@H](CCCN=C(N)N)C(=O)NCC(N)=O)NC(=O)[C@H](CC(N)=O)NC(=O)[C@H](CCC(N)=O)NC(=O)[C@H](Cc3ccccc3)NC2=O)cc1` (Y(Me)FQNCPRG-NH2; linker N-5 via X6) [listing 2 of 2 here] came in with a Time in series [5] of 126 min.

Turning to `COc1ccc(C[C@@H]2NC(=O)CC3(CCC(C)CC3)SSC[C@@H](C(=O)N3CCC[C@H]3C(=O)N[C@@H](CCCN=C(N)N)C(=O)NCC(N)=O)NC(=O)[C@H](CC(N)=O)NC(=O)[C@H](CCC(N)=O)NC(=O)[C@H](Cc3ccccc3)NC2=O)cc1` (some centres undefined) (Y(Me)FQNCPRG-NH2; linker N-5 via X2) [listing 1 of 2 here], the ED in the series filed under Rattus norvegicus [2] amounted to 1.5 nmol/kg. For the same compound, the Agonism turned out to be 0 IU mg-1 with Rattus norvegicus [1] and 0.7 IU mg-1 with Rattus norvegicus [4]. Besides, the Antagonism in the series on Rattus norvegicus [3] worked out at 0.

`COc1ccc(C[C@@H]2NC(=O)CC3(CCC(c4ccccc4)CC3)SSC[C@@H](C(=O)N3CCC[C@H]3C(=O)N[C@@H](CCCN=C(N)N)C(=O)NCC(N)=O)NC(=O)[C@H](CC(N)=O)NC(=O)[C@H](CCC(N)=O)NC(=O)[C@H](Cc3ccccc3)NC2=O)cc1` (some centres undefined) (Y(Me)FQNCPRG-NH2; linker N-5 via X4) [listing 1 of 2 here]: the Time in series [5] is recorded as greater than 180 min.

For `COc1ccc(C[C@@H]2NC(=O)CC3(CCC(c4ccccc4)CC3)SSC[C@@H](C(=O)N3CCC[C@H]3C(=O)N[C@@H](CCCN=C(N)N)C(=O)NCC(N)=O)NC(=O)[C@H](CC(N)=O)NC(=O)[C@H](CCC(N)=O)NC(=O)[C@H](Cc3ccccc3)NC2=O)cc1` (some centres undefined) (Y(Me)FQNCPRG-NH2; linker N-5 via X4) [listing 2 of 2 here], the ED in the series listed under Rattus norvegicus [2] came out at 2 nmol/kg. For the same compound, the Agonism with Rattus norvegicus [1] came to 0 IU mg-1; in the series with Rattus norvegicus [4] it was 1.6 IU mg-1.

Regarding `CC1CCC2(CC1)CC(=O)[C@H](Cc1ccc(O)cc1)N[C@@H](Cc1ccccc1)C(=O)N[C@@H](CCC(N)=O)C(=O)N[C@@H](CC(N)=O)C(=O)N[C@H](C(=O)N1CCC[C@H]1C(=O)N[C@@H](CCCN=C(N)N)C(=O)NCC(N)=O)CSS2` (some centres undefined) (H-[X8]QNCPRG-NH2; disulfide 1-4), the Antagonism entry in the series on Rattus norvegicus [6] is “Weak”.

For `CC(C)(C)C1CCC2(CC1)CC(=O)N[C@@H](Cc1ccc(O)cc1)C(=O)N[C@@H](Cc1ccccc1)C(=O)N[C@@H](CCC(N)=O)C(=O)N[C@@H](CC(N)=O)C(=O)N[C@H](C(=O)N1CCC[C@H]1C(=O)N[C@@H](CCCN=C(N)N)C(=O)NCC(N)=O)CSS2` (some centres undefined) (YFQNCPRG-NH2; linker N-5 via X1) [listing 2 of 2 here], in series [5], the Time is given as 125 min.

On to `COc1ccc(C[C@@H]2NC(=O)CC3(CCC(C)CC3)SSC[C@@H](C(=O)N3CCC[C@H]3C(=O)N[C@@H](CCCN=C(N)N)C(=O)NCC(N)=O)NC(=O)[C@H](CC(N)=O)NC(=O)[C@H](CCC(N)=O)NC(=O)[C@H](Cc3ccccc3)NC2=O)cc1` (some centres undefined) (Y(Me)FQNCPRG-NH2; linker N-5 via X2) [listing 2 of 2 here], for which the Time in series [5] was greater than 140 min.

Compound `CN1CCC2(CC1)CC(=O)[C@H](Cc1ccc(O)cc1)N[C@@H](Cc1ccccc1)C(=O)N[C@@H](CCC(N)=O)C(=O)N[C@@H](CC(N)=O)C(=O)N[C@H](C(=O)N1CCC[C@H]1C(=O)N[C@@H](CCCN=C(N)N)C(=O)NCC(N)=O)CSS2` (H-[X5]QNCPRG-NH2; disulfide 1-4) came in with an ED in the series filed under Rattus norvegicus [2] of 0 nmol/kg. Besides, the values for the Agonism in the series on Rattus norvegicus [1] and with Rattus norvegicus [4] were 0.4 IU mg-1 and 0.87 IU mg-1, respectively. This compound also returned an Antagonism with Rattus norvegicus [3] of 0.

Take `COc1ccc(C[C@@H]2NC(=O)CC3(CCC(C(C)(C)C)CC3)SSC[C@@H](C(=O)N3CCC[C@H]3C(=O)N[C@@H](CCCN=C(N)N)C(=O)NCC(N)=O)NC(=O)[C@H](CC(N)=O)NC(=O)[C@H](CCC(N)=O)NC(=O)[C@H](Cc3ccccc3)NC2=O)cc1` (some centres undefined) (Y(Me)FQNCPRG-NH2; linker N-5 via X1) [listing 2 of 2 here]: the Time in series [5] is greater than 115 min.

In series [5], `COc1ccc(C[C@@H]2NC(=O)CC3(CCN(C)CC3)SSC[C@@H](C(=O)N3CCC[C@H]3C(=O)N[C@@H](CCCN=C(N)N)C(=O)NCC(N)=O)NC(=O)[C@H](CC(N)=O)NC(=O)[C@H](CCC(N)=O)NC(=O)[C@H](Cc3ccccc3)NC2=O)cc1` (Y(Me)FQNCPRG-NH2; linker N-5 via X3) [listing 1 of 2 here] displayed a Time of 110 min.

`COc1ccc(C[C@@H]2NC(=O)CC3(CCN(C)CC3)SSC[C@@H](C(=O)N3CCC[C@H]3C(=O)N[C@@H](CCCN=C(N)N)C(=O)NCC(N)=O)NC(=O)[C@H](CC(N)=O)NC(=O)[C@H](CCC(N)=O)NC(=O)[C@H](Cc3ccccc3)NC2=O)cc1` (Y(Me)FQNCPRG-NH2; linker N-5 via X3) [listing 2 of 2 here] displayed an ED in the series listed under Rattus norvegicus [2] of 3.6 nmol/kg. For the same compound, the results for the Agonism in the series with Rattus norvegicus [1] and with Rattus norvegicus [4] were 0 IU mg-1 and 0.23 IU mg-1, respectively.

In the case of `NC(=O)CC[C@@H]1NC(=O)[C@H](Cc2ccccc2)N[C@@H](Cc2ccc(O)cc2)C(=O)CC2(CCC(c3ccccc3)CC2)SSC[C@@H](C(=O)N2CCC[C@H]2C(=O)N[C@@H](CCCN=C(N)N)C(=O)NCC(N)=O)NC(=O)[C@H](CC(N)=O)NC1=O` (some centres undefined) (H-[X9]QNCPRG-NH2; disulfide 1-4), the Antagonism entry in the series with Rattus norvegicus [6] was “Weak”.
